Screening data deposited in PubChem BioAssay by Sanford-Burnham Center for Chemical Genomics.
Hits are enriched below; roughly 3% of the tested compounds scored in any of these assays.
Apaf1 inhib: inhibitors of human Apaf-1 apoptosome | AID 489030 | reconstituted apoptosome caspase-3 activity, DEVD-Rh110 fluorescence | inhibition, % at 20 µM | 0.71% of 330,000 active; active = inhibition of at least 40% at 20 µM;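 also: plate controls were DMSO wells for no effect and DEVD-CHO caspase inhibitor wells for full effect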
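System: Apoptosome proteins | Medium: Hepes pH 7.5 with detergent and BSA | Also added: Cytochrome c trigger plus (Z-DEVD)2-Rh110 caspase-3 substrate | Incubation: 30 min compound preincubation, 50 min activation, room temperature | Detection: Rhodamine 110 fluorescence at Ex 480/Em 540 nm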
SENP6 block: blocks the human protease SENP6. inhibition, % at 10 µM. 1.8% of 330,000 active. Q9GZR1. Recombinant SENP6 catalytic domain, aminoluciferin luminescence;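 active = inhibition above about 50% at the single tested dose, limit read from the data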;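 also: plate controls were DMSO wells with enzyme for no effect and DMSO wells lacking enzyme for full effect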
SENP8 block-1: inhibitors of human SENP8 protease | inhibition, % at 20 µM | AID 602440 | 0.64% of 360,000 active | recombinant SENP8, Nedd8 substrate fluorescence; in the data active = inhibition mostly above about 40%, no sharp cut-off; inactive = mostly below about 27%
SENP7 inh: blocks the human protease SENP7 | Q9BQF6 | recombinant SENP7, Z-RLRGG-aminoluciferin luminescence, 40 min | inhibition, % at 5 µM | 1.5% of 330,000 active;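 active = inhibition above about 50% at the single test dose, limit read from the data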;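 also: plate controls were DMSO with enzyme for no effect and no enzyme buffer wells for full effect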
Target sequence (Q9BQF6 706-1050 limits assumed): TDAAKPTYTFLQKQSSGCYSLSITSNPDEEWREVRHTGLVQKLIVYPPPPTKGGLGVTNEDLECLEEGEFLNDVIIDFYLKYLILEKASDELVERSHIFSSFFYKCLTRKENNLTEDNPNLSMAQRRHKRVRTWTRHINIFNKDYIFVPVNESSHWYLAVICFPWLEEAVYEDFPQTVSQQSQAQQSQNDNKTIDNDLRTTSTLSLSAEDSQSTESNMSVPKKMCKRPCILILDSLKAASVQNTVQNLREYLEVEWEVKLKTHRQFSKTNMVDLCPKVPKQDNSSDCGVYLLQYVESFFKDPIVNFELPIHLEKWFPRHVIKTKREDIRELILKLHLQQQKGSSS
SENP8 block-2: blocks the human protease SENP8. Q96LD8. purified SENP8, Z-RLRGG-aminoluciferin cleavage, luminescence. inhibition, % at 10 µM. 1.2% of 330,000 active; in the data active = inhibition above about 50%
UBC13 polyUb: blocks human UBC13 polyubiquitin chain formation; AID 485273; P61088; 0.47% of 330,000 active; TR-FRET; inhibition, % at 20 µM; in the data active = inhibition above about 45%, passing the limit was not always enough
SENP8 confirm: confirmation of human SENP8 protease inhibitors; inhibition, % at 12.5 µM; shares compounds with SENP7 inh; 40% of 6,200 active; Recombinant SENP8, Z-RLRGG-aminoluciferin luminescence, 60 min; AID 488912;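 active = mean inhibition across replicates above about 50%, limit read from the data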
SENP6 conf: confirmation of human SENP6 protease inhibitors. 58% of 6,200 active. recombinant SENP6, Z-RLRGG-aminoluciferin luminescence. AID 488915. inhibition, % at 12.5 µM. shares compounds with SENP7 inh
SENP7 conf: confirmation of human SENP7 protease inhibitors; AID 488917; inhibition, % at 12.5 µM; 69% of 6,200 active; shares compounds with SENP7 inh; recombinant SENP7, Z-RLRGG-aminoluciferin luminescence, 40 min
Casp3 SENP sel: caspase-3 inhibition (SENP selectivity assay); 60% of 6,200 active; shares compounds with SENP7 inh; purified caspase-3, Z-DEVD-aminoluciferin luminescence, 60 min; inhibition, % at 12.5 µM;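 active = mean inhibition above about 50%, limit read from the data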;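 also: plate controls were enzyme with DMSO for no effect and wells without caspase-3 for full effect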
Luc interf: luminescence interference (SENP counter-screen); inhibition, % at 12.5 µM; AID 488919; Pre-incubated SENP8/Z-RLRGG-aminoluciferin, luciferase luminescence interference; shares compounds with SENP7 inh; 39% of 6,200 active;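 active = mean inhibition above about 50% when retested at one dose, limit read from the data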;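 also: plate controls were DMSO wells with completed reaction for no effect and substrate without enzyme for full effect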
* marks the source's active call; other numbers are inactive results; i = inactive; . = no result shown.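 The calls were made as follows, unless noted: active = mean inhibition above about 50% in the one-dose retest (limit read from the data); inactive = the rest.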

SMILES	Apaf1 inhib	SENP6 block	SENP8 block-1	SENP7 inh	SENP8 block-2	UBC13 polyUb	SENP8 confirm	SENP6 conf	SENP7 conf	Casp3 SENP sel	Luc interf
Cc1cc(C)nc(SCC(=O)N/N=C/c2ccc3c(c2)OCO3)n1	-23	62*	-6	4	52*	0	6	9	-5	2	7
C#CCOCCOCCOCCNc1nc(N2CCN(C(=O)[C@H](CC(N)=O)n3cc([C@@H](N)CC(N)=O)nn3)CC2)nc(N2CCN(C(=O)[C@H](CC(N)=O)n3cc([C@@H](N)CC(N)=O)nn3)CC2)n1	7	-9	9	-7	-9	9	.	.	.	.	.
CC1Cc2ccccc2N1C(=O)CSc1nnc(-c2ccc(S(=O)(=O)N3CCOCC3)cc2)n1C (centres undefined)	6	-10	1	-6	-3	-2	.	.	.	.	.
CCOc1ccc(NC(=O)Nc2nc3ccc(S(C)(=O)=O)cc3s2)cc1	4	-7	-36	2	2	5	.	.	.	.	.
O=C(N/N=C/c1ccc2c(c1)OCO2)C(=O)Nc1ccccc1Cl	-15	0	-96	-6	23	10	.	.	.	.	.
Cc1ccc(CSc2nnc(SCC(=O)N/N=C/c3c(C)nn(-c4ccccc4)c3C)s2)cc1	34	75*	16	55*	41	0	12	26	39	12	6
COCCn1c(C)cc(C(=O)COC(=O)c2n[nH]c3ccccc23)c1C	13	71*	21	86*	82*	-20	94*	94*	100*	92*	87*
COc1ccc(/C=C(\C#N)C(=O)OCC(=O)Nc2ccc(-c3nc4ccc(C)cc4s3)cc2)cc1	-7	-1	-425	53*	16	-15	24	20	45	26	54*
O=C(/C=C/Nc1cccc(O)c1)c1ccccc1	11	97*	-90	98*	96*	-9	99*	99*	103*	97*	98*
CCN1CCN(c2nc(N)c([N+](=O)[O-])c(Nc3ccc(C)c(C)c3)n2)CC1	29	-2	24	-4	-6	-6	.	.	.	.	.
O=C(CNC(=O)c1ccccc1)N/N=C/C=C/c1ccccc1	2	10	4	1	8	-10	.	.	.	.	.
COc1ccc(-c2csc(Nc3ncccc3C)n2)cc1	13	100*	11	93*	92*	12	95*	97*	102*	87*	92*
COc1ccc(N(C=O)C(C(=O)Nc2c(C)cccc2C)c2ccccc2)cc1 (centres undefined)	-3	0	34	2	5	-1	.	.	.	.	.
N#CCSc1ccc(-c2nc3ccccc3[nH]2)cn1	9	7	-238	68*	48	-6	71*	68*	89*	82*	74*
COc1cccc(CNc2cnc3ccccc3c2)c1O	0	60*	-304	38	42	7	37	35	77*	34	61*
CCOc1ccc(C(C)=O)cc1CN1C(=O)NC2(CCCCCCC2)C1=O	7	6	3	0	2	2	.	.	.	.	.
O=C1/C(=C/c2ccco2)Cc2ccccc21	-4	66*	-34	2	33	2	48	67*	90*	72*	29
COc1ccc(Cl)cc1N=Cc1c(O)cc(C)oc1=O	-6	-17	-43	3	2	7	.	.	.	.	.
CCC(=O)Nc1c(C#N)c2nc3ccccc3nc2n1-c1ccccc1C	36	55*	-337	4	-2	-5	6	1	-3	-3	-2
CC(=O)Nc1ccc(C2C(=O)c3ccccc3C2=O)cc1	-11	-21	-1	3	-6	-15	.	.	.	.	.
